Measurements published in ChEMBL document CHEMBL1151279, “Sesquiterpenoids and norsesquiterpenoids from the Formosan soft coral Lemnalia laevis” (2005).
Values after ≈ are worked out from the molar mass of the structure shown.

Experiments:
HT-29 = test: Cytotoxicity against human HT-29 cells; assay type: functional; conditions: read-out: ED50 (the source's name)
Summary of the method: (§1)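 Cytotoxicity assay run as previously described, with test compounds at three concentrations (50, 5 and 0.5 µg/mL). HT29 cells are human colon adenocarcinoma. P-388 cells are mouse lymphocytic leukemia, supplied by J. M. Pezzuto.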

P388 = test: Cytotoxicity against mouse P388 cells; assay type: functional; conditions: read-out: ED50 (the source's name); summary of the method: as §1

`C[C@H]1CCC=C2CCC(C(C)(O)CO)=C[C@@]21C` (some centres not stated) was tested. Which EC50 (HT-29) did it give?
Its EC50 is 0.33 µg/mL (≈ 1.4 µM).

What about the EC50 (P388) of the same molecule?
Its EC50 is 0.21 µg/mL (≈ 0.888 µM).

Which EC50 (HT-29) does the source give for `CC(=O)[C@@H]1C(=O)CC[C@]23O[C@H]2[C@H](O)C[C@H](C)[C@@]13C` here?
Its EC50 is greater than 5 µg/mL.

And the EC50 (P388)?
The EC50 was greater than 5 µg/mL.

Which EC50 (HT-29) does the source give for `CC(=O)O[C@@H]1C(=O)CCC2=CC(=O)C[C@H](C)[C@@]2(C)/C=C\1C` (single isomer, unassigned) [LAEVINONE A] here?
The EC50 was greater than 5 µg/mL.

What about the EC50 (P388) of the same molecule?
The EC50 was greater than 5 µg/mL.

How did the EC50 (HT-29) turn out when `CC(=O)[C@H]1[C@@H](OC=O)CCC2=C[C@@H](O)C[C@H](C)[C@]21C` [LAEVINOL A] was run?
Its EC50 is greater than 5 µg/mL.

And the EC50 (P388)?
Its EC50 is greater than 5 µg/mL.

Which results are given for `CC(=O)[C@H]1[C@@H](O)CCC2=C[C@@H](O)C[C@H](C)[C@]21C` [LAEVINOL B]?
EC50 (HT-29): > 5 µg/mL; EC50 (P388): > 5 µg/mL

Which results are given for `CC(=O)[C@H]1[C@H](O)CCC2=C[C@@H](O)C[C@H](C)[C@]21C` [LAEVINOL C]?
EC50 (HT-29): > 5 µg/mL; EC50 (P388): > 5 µg/mL

Which results are given for `CC(=O)[C@H]1[C@@H](O)CCC2=C[C@H](O)C[C@H](C)[C@]21C` [LAEVINOL D]?
EC50 (HT-29): > 5 µg/mL; EC50 (P388): > 5 µg/mL

How did the EC50 (HT-29) turn out when `CC(=O)[C@H]1C(=O)CCC2=C[C@@H](O)C[C@H](C)[C@]21C` [LAEVINOL E] was run?
Its EC50 is greater than 5 µg/mL.

What about the EC50 (P388) of the same molecule?
Its EC50 is greater than 5 µg/mL.

Which results are given for `CC(=O)[C@H]1[C@H](O)CC[C@]23O[C@H]2[C@@H](O)C[C@H](C)[C@@]13C` [LAEVINOL F]?
EC50 (HT-29): > 5 µg/mL; EC50 (P388): > 5 µg/mL

How did the EC50 (HT-29) turn out when `CC(=O)[C@H]1[C@H](O)CC[C@]23O[C@H]2[C@H](O)C[C@H](C)[C@@]13C` [LAEVINOL G] was run?
The EC50 was greater than 5 µg/mL.

And the EC50 (P388)?
The EC50 was greater than 5 µg/mL.

What does the source list for `CC(=O)[C@H]1[C@H](O)CC[C@]23O[C@H]2CC[C@H](C)[C@@]13C` [LAEVINOL H]?
EC50 (HT-29): > 5 µg/mL; EC50 (P388): > 5 µg/mL
